# This sample holds only a part of the variants without activity.
# B1: tRNA (parent)
# chain: GUUCCGUUGGCGUAAUGGUAACGCGUCUCCCUCCUAAGGAGAAGACUGCGGGUUCGAGUCCCGUACGGAACG
# Variants of: B1
# Assay: yeast fitness relative to wild type (ratio to wild type); higher = fitter; tRNA-Arg(CCU), competitive growth, 37 C, YPD
# In short: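 Amplicons of the tRNA-Arg(CCU) gene were sequenced, 100-nucleotide paired-end, from the start population and from each end population of a pooled yeast competition. The competition, in six parallel replicates, lasted 24 hours in YPD at 37°C. Fitness relative to wild type was calculated from changes in genotype frequencies. Genotypes had to have ≥ 100 starting reads, and estimates < 0.5 were set to 0.5.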
row,Variant,yeast fitness
1,U2C C24G C34U C49A,≤ 0.5
2,U2C C24G C46U A70U,0.537
3,U2C C24G C49U,≤ 0.5
4,U2C C24G U26G C34A A36C,≤ 0.5
5,U2C C24G U53G A57G,≤ 0.5
6,U2C C24U C29U C30A A69U,≤ 0.5
7,U2C C24U C31U C46A U59A C61A,≤ 0.5
8,U2C C24U C60A,≤ 0.5
9,U2C C24U G44C A69U,≤ 0.5
10,U2C C24U U26A U28G U54G,≤ 0.5
11,U2C C24U U59C,0.537
12,U2C C27A,0.749
13,U2C C27A A40G C61G,≤ 0.5
14,U2C C27A A65G,0.632
15,U2C C27A A69C,≤ 0.5
16,U2C C27A C31G,0.557
17,U2C C27A C62A,0.641
18,U2C C27A G41A C49A U53C U54C,≤ 0.5
19,U2C C27A G41A C49A U53C U54C U64C,≤ 0.5
20,U2C C27G A43U A45U A69U,≤ 0.5
21,U2C C27G C31G A69U,≤ 0.5

row,Variant,yeast fitness
1,U2C C27G U28A A43U,0.629
2,U2C C27U A69C,0.729
3,U2C C27U G41A,1.06
4,U2C C29A A43G,0.603
5,U2C C29A U53C C62A G67A,≤ 0.5
6,U2C C29U A37G A57G,≤ 0.5
7,U2C C29U C31G U35A,≤ 0.5
8,U2C C29U C34U A57C U64C,≤ 0.5
9,U2C C29U C62U A70U,≤ 0.5
10,U2C C29U G38C A43U U53G G63C,≤ 0.5
11,U2C C30A,0.89
12,U2C C30G C31G C46G U54A,≤ 0.5
13,U2C C30G C33A A65C,≤ 0.5
14,U2C C30U,0.967
15,U2C C30U A36C A45U G50C,≤ 0.5
16,U2C C30U A37C G38C U54A,≤ 0.5
17,U2C C30U C31G,0.771
18,U2C C30U C31G G50U,≤ 0.5
19,U2C C30U C33U G63C,≤ 0.5
20,U2C C31A,0.879
21,U2C C31G,1.04

row,Variant,yeast fitness
1,U2C C31G C62A,0.532
2,U2C C31G G58A,≤ 0.5
3,U2C C31G G58A C61G U64G A69C,≤ 0.5
4,U2C C31G U35A A69U,≤ 0.5
5,U2C C31G U35A G63A,≤ 0.5
6,U2C C31U,0.892
7,U2C C31U A57U,0.535
8,U2C C33G C34U C49U,≤ 0.5
9,U2C C34G,0.62
10,U2C C34G A45C A57C,≤ 0.5
11,U2C C34U A65U,0.6
12,U2C C34U C46A,≤ 0.5
13,U2C C46G,0.98
14,U2C C46U C66U,0.779
15,U2C C46U G50A,0.737
16,U2C C49A C62U,≤ 0.5
17,U2C C49G,0.798
18,U2C C49G A65G,0.594
19,U2C C49G C55U,0.573
20,U2C C49G G58A,≤ 0.5
21,U2C C49U C62U,0.521

row,Variant,yeast fitness
1,U2C C55A G56C G67C,≤ 0.5
2,U2C C55G,0.583
3,U2C C60A,0.66
4,U2C C61A,0.783
5,U2C C61G,0.553
6,U2C C61G U64C,≤ 0.5
7,U2C C62A,0.677
8,U2C C62U,0.882
9,U2C C62U G68C A69G,≤ 0.5
10,U2C C66A A69C,≤ 0.5
11,U2C G6A,0.998
12,U2C G6A A20U C30U A36U C62U,≤ 0.5
13,U2C G6A C11U,0.587
14,U2C G6A G23A C27U A45C U47C C60A,≤ 0.5
15,U2C G6A U16A,0.65
16,U2C G9A A20G,1.07
17,U2C G9A C24G C30U C62U,≤ 0.5
18,U2C G9A U16C,0.602
19,U2C G9C,0.722
20,U2C G9C C24U U26G,≤ 0.5

# Source: the RNAGym collection of RNA variant scans (doi:10.1126/science.aae0568)
